pIC50: −log10 of the molar value.
Legend:
Assay type in all cases: functional, cell-based
[1] = tested on: NCI-H460; assay: Cytotoxicity against human NCI-H460 cells after 48 hrs by MTT assay; conditions: NCI-H460, 48 h
Outline: (§1)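 Human tumour cells (NCI-H460 lung, MCF-7 breast, SF-268 glioma) exposed to compounds for 48 h in RPMI 1640 with 10% fetal bovine serum; viability read by tetrazolium-based colorimetric MTT assay.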

[2] = tested on: MCF7; assay: Cytotoxicity against human MCF7 cells after 48 hrs by MTT assay; conditions: MCF7, 48 h; outline: as §1
[3] = tested on: SF-268; assay: Cytotoxicity against human SF268 cells after 48 hrs by MTT assay; conditions: SF-268, 48 h; outline: as §1

Compound	pIC50 [1]	pIC50 [2]	pIC50 [3]
CC1=C[C@@H]2/C=C(\C)CCCC(O)/C=C/C(=O)[C@]23C(=O)N[C@@H](CC(C)C)[C@@H]3[C@@H]1C (stereo partly drawn)	5.46	5.30	5.02
CC1=C[C@@H]2/C=C(\C)CC[C@H](O)[C@@H](O)/C=C/C(=O)[C@]23C(=O)N[C@@H](CC(C)C)[C@@H]3[C@@H]1C [ASPOCHALASIN C]	5.30	5.11	5.41
CC1=C[C@@H]2/C=C(\C)CC[C@H](O)[C@H](O)/C=C/C(=O)[C@]23C(=O)N[C@@H](CC(C)C)[C@@H]3[C@@H]1C [ASPOCHALASIN D]	5.47	5.28	5.30
CC1=C[C@@H]2/C=C(\C)CC[C@H](O)[C@H](O)[C@@H](O)CC(=O)[C@]23C(=O)N[C@@H](CC(C)C)[C@@H]3[C@@H]1C [ASPOCHALASIN E]	4.50	4.52	4.28
CC1=C[C@@H]2/C=C(\C)CC[C@H](O)[C@H](O)/C=C/C(=O)O[C@]23C(=O)N[C@@H](CC(C)C)[C@@H]3[C@@H]1C [ASPOCHALASIN I]	4.66	4.48	4.70
CC1=C[C@@H]2/C=C(\C)CCC[C@H](O)/C=C/C(=O)O[C@]23C(=O)N[C@@H](CC(C)C)[C@@H]3[C@@H]1C [ASPOCHALASIN J]	4.26	4.83	4.87
CO[C@H]1[C@@H](O)CC/C(C)=C/[C@H]2C=C(C)[C@@H](C)[C@H]3[C@H](CC(C)C)NC(=O)[C@]32C(=O)C[C@@H]1O [ASPOCHALASIN K]	4.84	4.88	4.70
CC(=O)O[C@H]1C(=O)[C@@]2(C)[C@H]([C@H](OC(=O)c3ccccc3)[C@]3(O)C[C@H](OC(=O)[C@H](O)[C@@H](NC(=O)c4ccccc4)c4ccccc4)C(C)=C1C3(C)C)[C@]1(OC(C)=O)CO[C@@H]1C[C@@H]2O [PACLITAXEL]	8.02	–	7.66
